ChEMBL document CHEMBL2380254, “Optimization of tocotrienols as antiproliferative and antimigratory leads” (Eur J Med Chem, 2013)

What was measured:
Assay type in all cases: functional
[1] = Growth inhibition of human NCI-ADR-RES cells assessed as cell growth at 10 uM after 48 hrs by sulforhodamine B assay; conditions: read-out: Activity
In short: (§1)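 Single-dose NCI-60 screen: adherent cells in RPMI 1640 with 5% FBS were exposed to 10 µM for 48 h at 37 °C after a 24 h preincubation. They were fixed in situ with cold TCA (10% final), stained with 0.4% SRB in 1% acetic acid, solubilized in 10 mM Tris base, and read at 515 nm. Percent growth was taken relative to time-zero and control plates.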

UACC-257 = assay: Growth inhibition of human UACC257 cells assessed as cell growth at 10 uM after 48 hrs by sulforhodamine B assay; conditions: UACC-257, 48 h, read-out: Activity
In short: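 Single-dose NCI-60 test at 10 µM. Cells were grown in RPMI 1640 with 5% FBS and 2 mM L-glutamine, preincubated 24 h, with T0 plates TCA-fixed. Exposure was 48 h at 37 °C, 5% CO2. Cells were fixed with cold TCA (final 10%, 4 °C, 60 min), stained with SRB and read at 515 nm. Percent growth was taken relative to T0 and untreated control; negative values denote cell kill.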

M14 = assay: Growth inhibition of human M14 cells assessed as cell growth at 10 uM after 48 hrs by sulforhodamine B assay; conditions: M14, 48 h, read-out: Activity
In short: (§2)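 NCI-60 single-dose screen at 10 µM: cells in RPMI 1640 with 5% FBS, preincubated 24 h, then exposed 48 h at 37 °C. TCA fixation (16% final for suspension cells), SRB staining, absorbance 515 nm. Percent growth relative to time-zero and untreated control plates; negative values indicate cell kill.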

HCT-116 = assay: Growth inhibition of human HCT116 cells assessed as cell growth at 10 uM after 48 hrs by sulforhodamine B assay; conditions: HCT-116, 48 h, read-out: Activity; in short: as §2
NCI-H522 [2] = assay: Growth inhibition of human NCI-H522 cells assessed as cell growth at 10 uM after 48 hrs by sulforhodamine B assay; conditions: NCI-H522, 48 h, read-out: Activity; in short: as §1
NCI-H23 = assay: Growth inhibition of human NCI-H23 cells assessed as cell growth at 10 uM after 48 hrs by sulforhodamine B assay; conditions: NCI-H23, 48 h, read-out: Activity; in short: as §1
NCI-H226 = assay: Growth inhibition of human NCI-H226 cells assessed as cell growth at 10 uM after 48 hrs by sulforhodamine B assay; conditions: NCI-H226, 48 h, read-out: Activity; in short: as §1
SR = assay: Growth inhibition of human SR cells assessed as cell growth at 10 uM after 48 hrs by sulforhodamine B assay; conditions: read-out: Activity
In short: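 Suspension line in RPMI 1640 with 5% FBS, single 10 µM dose for 48 h. Settled cells were fixed with TCA (final 16%), then SRB-stained and read at 515 nm. Percent growth was taken versus T0 and control; negative values denote cytotoxicity.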

RPMI-8226 [3] = assay: Growth inhibition of human RPMI8226 cells assessed as cell growth at 10 uM after 48 hrs by sulforhodamine B assay; conditions: RPMI-8226, 48 h, read-out: Activity
In short: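 Single 10 µM dose applied to suspension cells in RPMI 1640 with 5% FBS and 2 mM L-glutamine for 48 h at 37 °C. Settled cells were fixed with 80% TCA (16% final), stained with SRB, and read at 515 nm. Percent growth was calculated against time-zero and untreated control optical densities.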

T47D = assay: Growth inhibition of human T47D cells after 48 hrs by sulforhodamine B assay
In short: (§3)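 NCI-60 five-dose screen. Cells were grown in RPMI 1640 with 5% FBS and 2 mM L-glutamine, plated at 5000–40,000 cells/well and incubated 24 h before dosing, with T0 plates TCA-fixed. DMSO stocks were diluted to doses of […] and exposed 48 h at 37 °C, 5% CO2. Cells were fixed with cold TCA (final 10%, 60 min, 4 °C), stained with 0.4% SRB in 1% acetic acid for 10 min, solubilized in 10 mM trizma base and read at 515 nm. GI50 is where 100×(T−T0)/(C−T0)=50.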

BT-549 = assay: Growth inhibition of human BT549 cells after 48 hrs by sulforhodamine B assay; conditions: BT-549, 48 h
In short: (§4)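 NCI-60 screen: cells in RPMI 1640 with 5% FBS and 2 mM glutamine, 5000–40,000 cells/well, preincubated 24 h. Five concentrations (10-fold dilutions; 100 to 0.001 µM) applied for 48 h at 37 °C. TCA fixation, SRB stain, absorbance at 515 nm. Time-zero plates included; GI50 where 100×(T−T0)/(C−T0)=50.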

TK-10 = assay: Growth inhibition of human TK10 cells after 48 hrs by sulforhodamine B assay; conditions: TK-10, 48 h; in short: as §3
UO-31 = assay: Growth inhibition of human UO31 cells after 48 hrs by sulforhodamine B assay; conditions: UO-31, 48 h; in short: as §3
CAKI-1 = assay: Growth inhibition of human CAKI-1 cells after 48 hrs by sulforhodamine B assay; conditions: CAKI-1, 48 h; in short: as §4
SK-MEL-2 = assay: Growth inhibition of human SK-MEL-2 cells after 48 hrs by sulforhodamine B assay; conditions: SK-MEL-2, 48 h
In short: (§5)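 NCI-60 panel cells grown in RPMI 1640 with 5% FBS and 2 mM L-glutamine, seeded at 5000–40,000 cells/well and preincubated 24 h. Five 10-fold dilutions (0.001–100 µM) from DMSO stocks were added for 48 h at 37 °C. Adherent cells were fixed with cold TCA (10% final) for 60 min at 4 °C, stained with 0.4% SRB, and read at 515 nm. GI50 was set where 100×(T−T0)/(C−T0)=50.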

Malme-3M = assay: Growth inhibition of human MALME-3M cells after 48 hrs by sulforhodamine B assay; in short: as §5
SF-295 = assay: Growth inhibition of human SF295 cells after 48 hrs by sulforhodamine B assay; conditions: SF-295, 48 h; in short: as §5
SF-539 = assay: Growth inhibition of human SF539 cells after 48 hrs by sulforhodamine B assay; conditions: SF-539, 48 h; in short: as §5
NCI-H522 [4] = assay: Growth inhibition of human NCI-H522 cells after 48 hrs by sulforhodamine B assay; conditions: NCI-H522, 48 h; in short: as §5
RPMI-8226 [5] = assay: Growth inhibition of human RPMI8226 cells after 48 hrs by sulforhodamine B assay; conditions: RPMI-8226, 48 h
In short: (§6)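 NCI-60 suspension lines in RPMI 1640 with 5% FBS and 2 mM L-glutamine, preincubated 24 h. A five-concentration 10-fold series (0.001–100 µM) was given for 48 h at 37 °C. Settled cells were fixed with 80% TCA (16% final), stained with SRB, and read at 515 nm. GI50 was taken where 100×(T−T0)/(C−T0)=50, with T0 plates fixed at drug addition.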

MOLT-4 = assay: Growth inhibition of human MOLT4 cells after 48 hrs by sulforhodamine B assay; conditions: MOLT-4, 48 h; in short: as §6

CC(C)=CCC/C(C)=C/CC/C(C)=C/CC[C@]1(C)CCc2c3c(c(C)c(C)c2O1)OCN(CCCCO)C3
growth at 10 µM [1]: 57.5%
growth at 10 µM (UACC-257): 112%
growth at 10 µM (M14): 65.4%
growth at 10 µM (HCT-116): -72.3%
growth at 10 µM (NCI-H522 [2]): 86.7%
growth at 10 µM (NCI-H23): 93.5%
growth at 10 µM (NCI-H226): 100%
growth at 10 µM (SR): -11.1%
growth at 10 µM (RPMI-8226 [3]): 91.9%
GI50 (T47D): > 10 µM
GI50 (BT-549): > 10 µM
GI50 (TK-10): > 10 µM
GI50 (UO-31): 8.83 µM
GI50 (CAKI-1): > 10 µM
GI50 (SK-MEL-2): > 10 µM
GI50 (Malme-3M): > 10 µM
GI50 (SF-295): 2.08 µM
GI50 (SF-539): > 10 µM
GI50 (NCI-H522 [4]): > 10 µM
GI50 (RPMI-8226 [5]): 5.15 µM
GI50 (MOLT-4): 3.46 µM

CC(C)=CCC/C(C)=C/CC/C(C)=C/CC[C@]1(C)CCc2c3c(cc(C)c2O1)OCN(CCCCO)C3
growth at 10 µM [1]: -68.8%
growth at 10 µM (UACC-257): 98.1%
growth at 10 µM (M14): -45.8%
growth at 10 µM (HCT-116): -96.7%
growth at 10 µM (NCI-H522 [2]): 48.5%
growth at 10 µM (NCI-H23): 54.8%
growth at 10 µM (NCI-H226): 99.3%
growth at 10 µM (SR): -40.9%
growth at 10 µM (RPMI-8226 [3]): 79.2%
GI50 (T47D): 16.4 µM
GI50 (BT-549): 20.2 µM
GI50 (TK-10): 15.4 µM
GI50 (UO-31): 12.2 µM
GI50 (CAKI-1): 15.2 µM
GI50 (SK-MEL-2): 18.9 µM
GI50 (Malme-3M): 22.4 µM
GI50 (SF-295): 18.2 µM
GI50 (SF-539): 19.1 µM
GI50 (NCI-H522 [4]): 21.9 µM
GI50 (RPMI-8226 [5]): 20.4 µM
GI50 (MOLT-4): 16.2 µM

CC(C)=CCC/C(C)=C/CC/C(C)=C/CC[C@]1(C)CCc2c3c(c(C)c(C)c2O1)OCN(CCCCCCCCO)C3
growth at 10 µM [1]: 66.6%
growth at 10 µM (UACC-257): 119%
growth at 10 µM (M14): -24%
growth at 10 µM (HCT-116): -92.9%
growth at 10 µM (NCI-H522 [2]): 30.9%
growth at 10 µM (NCI-H23): 56.1%
growth at 10 µM (NCI-H226): 91.6%
growth at 10 µM (SR): -37.8%
growth at 10 µM (RPMI-8226 [3]): 71.2%
GI50 (T47D): 3.03 µM
GI50 (BT-549): 3.39 µM
GI50 (TK-10): 3.41 µM
GI50 (UO-31): 2.37 µM
GI50 (CAKI-1): 4.38 µM
GI50 (SK-MEL-2): 3.01 µM
GI50 (Malme-3M): 3.14 µM
GI50 (SF-295): 3.16 µM
GI50 (SF-539): 3.29 µM
GI50 (NCI-H522 [4]): 2.91 µM
GI50 (RPMI-8226 [5]): 3.13 µM
GI50 (MOLT-4): 3.26 µM

CC(C)=CCC/C(C)=C/CC/C(C)=C/CC[C@]1(C)CCc2c3c(cc(C)c2O1)OCN(CCCCCCCCO)C3
growth at 10 µM [1]: 18.7%
growth at 10 µM (UACC-257): 99%
growth at 10 µM (M14): -94.7%
growth at 10 µM (HCT-116): -100%
growth at 10 µM (NCI-H522 [2]): -81.6%
growth at 10 µM (NCI-H23): -20.7%
growth at 10 µM (NCI-H226): 50.2%
growth at 10 µM (SR): -53.3%
growth at 10 µM (RPMI-8226 [3]): -23.2%
GI50 (T47D): 3.94 µM
GI50 (BT-549): 5.69 µM
GI50 (TK-10): 4.64 µM
GI50 (UO-31): 3.46 µM
GI50 (CAKI-1): 4.07 µM
GI50 (SK-MEL-2): 5.59 µM
GI50 (Malme-3M): 7.15 µM
GI50 (SF-295): 1.02 µM
GI50 (SF-539): 1.28 µM
GI50 (NCI-H522 [4]): 3.75 µM
GI50 (RPMI-8226 [5]): 1.22 µM
GI50 (MOLT-4): 0.996 µM

CC(C)=CCC/C(C)=C/CC/C(C)=C/CC[C@]1(C)CCc2c3c(c(C)c(C)c2O1)OCN(CCCCCCO)C3
growth at 10 µM [1]: 30.1%
growth at 10 µM (UACC-257): 104%
growth at 10 µM (M14): 26%
growth at 10 µM (HCT-116): -92.7%
growth at 10 µM (NCI-H522 [2]): 68.3%
growth at 10 µM (NCI-H23): 47%
growth at 10 µM (NCI-H226): 97.3%
growth at 10 µM (SR): -34.8%
growth at 10 µM (RPMI-8226 [3]): 82.4%
GI50 (T47D): 2.84 µM
GI50 (BT-549): 4.18 µM
GI50 (TK-10): 3.01 µM
GI50 (UO-31): 2.27 µM
GI50 (CAKI-1): 2.82 µM
GI50 (SK-MEL-2): 3.27 µM
GI50 (Malme-3M): 2.78 µM
GI50 (SF-295): 2.97 µM
GI50 (SF-539): 3.15 µM
GI50 (NCI-H522 [4]): 3.45 µM
GI50 (RPMI-8226 [5]): 3.36 µM
GI50 (MOLT-4): 2.92 µM

CC(C)=CCC/C(C)=C/CC/C(C)=C/CC[C@]1(C)CCc2c3c(cc(C)c2O1)OCN(CCCCCCO)C3
growth at 10 µM [1]: -64.1%
growth at 10 µM (UACC-257): 90.5%
growth at 10 µM (M14): -90.8%
growth at 10 µM (HCT-116): -97.3%
growth at 10 µM (NCI-H522 [2]): -0.37%
growth at 10 µM (NCI-H23): -22.3%
growth at 10 µM (NCI-H226): 92.5%
growth at 10 µM (SR): -38%
growth at 10 µM (RPMI-8226 [3]): 35.4%
GI50 (T47D): 1.76 µM
GI50 (BT-549): 6.15 µM
GI50 (TK-10): 2.54 µM
GI50 (UO-31): 1.52 µM
GI50 (CAKI-1): 3.79 µM
GI50 (SK-MEL-2): 5.66 µM
GI50 (Malme-3M): 6.25 µM
GI50 (SF-295): 0.602 µM
GI50 (SF-539): 2.37 µM
GI50 (NCI-H522 [4]): 4.37 µM
GI50 (RPMI-8226 [5]): 1.11 µM
GI50 (MOLT-4): 0.835 µM
